Measured values: ChEMBL document CHEMBL3120066, “Discovery of a novel class of potent HCV NS4B inhibitors: SAR studies on piperazinone derivatives” (J Med Chem, 2014)
≈ marks a conversion by molar mass, not a printed value. Calls of active or inactive are those of the source. No cut-off for these calls is given here.

What was measured:
Hepatitis C virus [1] = assay: Antiviral activity against HCV2 assessed as inhibition of viral replication; type: functional, organism-based; conditions: Hepacivirus hominis; type 2
Cytochrome P450 3A4 = Cytochrome P450 3A4 (Homo sapiens, UniProt P08684); assay: Inhibition of CYP3A4 (unknown origin) up to 10 uM; type: ADME
Cytochrome P450 2D6 = Cytochrome P450 2D6 (Homo sapiens, UniProt P10635); assay: Inhibition of CYP2D6 (unknown origin) up to 10 uM; type: ADME
Cytochrome P450 2C9 = Cytochrome P450 2C9 (Homo sapiens, UniProt P11712); assay: Inhibition of CYP2C9 (unknown origin) up to 10 uM; type: ADME
Cytochrome P450 1A2 = target: T1, Cytochrome P450 1A2 (Homo sapiens, UniProt P05177); assay: Inhibition of CYP1A2 (unknown origin) up to 10 uM; type: ADME
T1 sequence (P05177 whole entry): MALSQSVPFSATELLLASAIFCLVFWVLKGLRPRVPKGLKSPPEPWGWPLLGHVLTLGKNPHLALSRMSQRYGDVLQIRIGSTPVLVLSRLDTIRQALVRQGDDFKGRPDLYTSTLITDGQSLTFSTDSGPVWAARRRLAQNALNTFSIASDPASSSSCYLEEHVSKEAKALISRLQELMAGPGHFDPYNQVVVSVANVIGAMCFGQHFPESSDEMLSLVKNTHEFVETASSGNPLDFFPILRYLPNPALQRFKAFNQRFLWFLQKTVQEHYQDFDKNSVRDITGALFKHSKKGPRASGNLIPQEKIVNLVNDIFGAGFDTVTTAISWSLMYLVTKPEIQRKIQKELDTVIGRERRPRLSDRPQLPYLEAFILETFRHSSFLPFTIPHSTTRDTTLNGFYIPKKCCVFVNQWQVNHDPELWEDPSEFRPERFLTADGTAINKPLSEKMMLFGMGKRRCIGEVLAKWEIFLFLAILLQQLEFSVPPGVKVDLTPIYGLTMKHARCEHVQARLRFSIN

[2] = Solubility of the compound at pH 4; type: physicochemical; conditions: buffer
[3] = Solubility of the compound at pH 7.4; type: physicochemical; conditions: buffer
[4] = Half life in human liver microsomes; type: ADME
Hepatitis C virus [5] = assay: Antiviral activity against HCV1a infected in clone A and ET-lunet cells assessed as inhibition of viral replication after 4 days by RT-PCR analysis; type: functional, organism-based, Hepacivirus hominis; conditions: subtype 1a, 96 h
Summary of the method: (§1)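 Run in HCV genotype 1a and 1b replicon cells; each reported value is the mean of n = 2 independent determinations.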

Hepatitis C virus [6] = assay: Antiviral activity against HCV1b infected in clone A and ET-lunet cells assessed as inhibition of viral replication after 4 days by RT-PCR analysis; type: functional, organism-based, Hepacivirus hominis; conditions: genotype 1b, 96 h; summary of the method: as §1
[7] = Cytotoxicity against human CEM cells after 8 days by MTS assay; type: cell-based; conditions: CEM cells (CCRF-CEM)
[8] = Cytotoxicity against human BxPC3 cells after 8 days by MTS assay; type: cell-based, BXPC-3
[9] = Cytotoxicity against human HepG2 cells after 8 days by MTS assay; type: cell-based
[10] = Cytotoxicity against human HuH7 cells after 8 days by MTS assay; type: cell-based, Huh-7
Hepatitis C virus [11] = assay: Antiviral activity against HCV1a infected in clone A and ET-lunet cells assessed as inhibition of viral replication up to 20 uM after 4 days by RT-PCR analysis; type: functional, organism-based; conditions: Hepacivirus hominis, subtype 1a
Hepatitis C virus [12] = assay: Antiviral activity against HCV1b infected in clone A and ET-lunet cells assessed as inhibition of viral replication up to 20 uM after 4 days by RT-PCR analysis; type: functional, organism-based; conditions: Hepacivirus hominis, genotype 1b

Sequence of Cytochrome P450 2C9 (P11712 whole entry): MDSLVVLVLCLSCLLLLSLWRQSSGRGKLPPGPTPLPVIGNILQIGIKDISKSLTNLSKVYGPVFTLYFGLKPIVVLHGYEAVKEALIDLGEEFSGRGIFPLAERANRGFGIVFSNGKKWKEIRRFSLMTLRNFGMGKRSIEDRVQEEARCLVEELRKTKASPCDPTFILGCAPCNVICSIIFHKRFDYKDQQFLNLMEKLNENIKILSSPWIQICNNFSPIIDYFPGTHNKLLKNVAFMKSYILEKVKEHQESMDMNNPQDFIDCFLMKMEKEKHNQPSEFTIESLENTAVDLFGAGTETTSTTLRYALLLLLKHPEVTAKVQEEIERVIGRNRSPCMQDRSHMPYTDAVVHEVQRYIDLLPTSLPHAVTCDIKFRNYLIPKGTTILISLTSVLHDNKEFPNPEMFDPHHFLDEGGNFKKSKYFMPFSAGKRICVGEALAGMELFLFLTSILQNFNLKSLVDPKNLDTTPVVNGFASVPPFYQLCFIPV
Sequence of Cytochrome P450 3A4 (P08684 whole entry): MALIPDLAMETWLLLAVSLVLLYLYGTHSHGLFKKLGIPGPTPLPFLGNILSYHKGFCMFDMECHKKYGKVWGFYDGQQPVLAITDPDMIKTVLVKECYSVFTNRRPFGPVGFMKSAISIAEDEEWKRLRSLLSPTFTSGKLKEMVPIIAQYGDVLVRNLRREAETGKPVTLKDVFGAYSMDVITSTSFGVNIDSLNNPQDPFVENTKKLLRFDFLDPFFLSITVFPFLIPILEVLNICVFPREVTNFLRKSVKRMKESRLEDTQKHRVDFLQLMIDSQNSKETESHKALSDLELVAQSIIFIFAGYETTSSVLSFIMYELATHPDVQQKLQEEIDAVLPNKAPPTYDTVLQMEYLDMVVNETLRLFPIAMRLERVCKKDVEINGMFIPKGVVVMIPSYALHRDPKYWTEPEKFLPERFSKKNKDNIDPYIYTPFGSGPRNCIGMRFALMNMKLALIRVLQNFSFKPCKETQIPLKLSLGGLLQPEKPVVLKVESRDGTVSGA
Sequence of Cytochrome P450 2D6 (P10635 whole entry): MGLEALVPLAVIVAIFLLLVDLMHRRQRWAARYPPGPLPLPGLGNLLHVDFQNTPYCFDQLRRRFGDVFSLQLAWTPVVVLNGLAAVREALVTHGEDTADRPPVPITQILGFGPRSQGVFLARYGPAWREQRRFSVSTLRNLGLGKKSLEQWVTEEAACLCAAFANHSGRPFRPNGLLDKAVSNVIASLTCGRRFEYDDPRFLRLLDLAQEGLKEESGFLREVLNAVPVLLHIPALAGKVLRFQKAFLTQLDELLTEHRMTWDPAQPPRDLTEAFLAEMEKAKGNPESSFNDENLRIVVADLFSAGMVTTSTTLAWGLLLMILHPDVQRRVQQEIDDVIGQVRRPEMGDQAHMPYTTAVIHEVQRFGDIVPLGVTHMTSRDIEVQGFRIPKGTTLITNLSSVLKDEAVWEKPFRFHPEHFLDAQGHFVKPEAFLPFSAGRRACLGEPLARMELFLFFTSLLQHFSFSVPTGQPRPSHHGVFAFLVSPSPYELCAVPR

Question: What does the source list for CC(C)C[C@H]1C(=O)N[C@@H](c2cnco2)CN1C(=O)c1cc(-c2ccc(F)cc2)on1?
Answer: inhibition (Hepatitis C virus [1]): inactive; inhibition (INH) (Cytochrome P450 3A4): Not Active; inhibition (INH) (Cytochrome P450 2D6): Not Active; inhibition (INH) (Cytochrome P450 2C9): Not Active; inhibition (INH) (Cytochrome P450 1A2): Not Active; solubility [2]: 147 µg/mL (≈ 356 µM); solubility [3]: 151 µg/mL (≈ 366 µM); half-life [4]: 0.667 h; EC90 (Hepatitis C virus [5]): 16 nM; EC90 (Hepatitis C virus [6]): 70 nM

Question: What does the source list for CC(C)C[C@H]1CN(C(=O)[C@@H]2C[C@H]2c2ccccc2)[C@@H](CC(C)C)C(=O)N1?
Answer: CC50 at 192 h [7]: 40000 nM; CC50 at 192 h [8]: 40000 nM; CC50 at 192 h [9]: 40000 nM; CC50 at 192 h [10]: 40000 nM; EC90 (Hepatitis C virus [5]): 1000 nM; EC90 (Hepatitis C virus [6]): 800 nM

Question: What does the source list for CC(C)C[C@H]1C(=O)N[C@@H](c2cccs2)CN1C(=O)c1cc(-c2ccc(F)cc2)on1?
Answer: inhibition (Hepatitis C virus [1]): inactive; inhibition (INH) (Cytochrome P450 3A4): Not Active; inhibition (INH) (Cytochrome P450 2D6): Not Active; inhibition (INH) (Cytochrome P450 2C9): Not Active; inhibition (INH) (Cytochrome P450 1A2): Not Active; solubility [2]: 0.2 µg/mL (≈ 0.468 µM); solubility [3]: 0.2 µg/mL (≈ 0.468 µM); half-life [4]: 2 h; EC90 (Hepatitis C virus [5]): 22 nM; EC90 (Hepatitis C virus [6]): 6 nM

Question: With CC(C)C[C@H]1CN(C(=O)[C@H]2C[C@@H]2c2ccccc2)[C@@H](CC(C)C)C(=O)N1 as the molecule, how does the inhibition (Hepatitis C virus [11]) read?
Answer: inactive

Question: What about the inhibition (Hepatitis C virus [12]) of the same molecule?
Answer: inactive

Question: What about the EC90 (Hepatitis C virus [5]) of the same molecule?
Answer: > 10000 nM

Question: What about the EC90 (Hepatitis C virus [6]) of the same molecule?
Answer: > 10000 nM
